High-throughput results deposited in PubChem by Broad Institute.
An excerpt weighted towards active compounds, which were near 3.1% of everything screened.
rRNA inh HTS: selective bacterial rRNA inhibition in E. coli; 1.6% of 350,000 active; AID 720706; E. coli WT GFP vs humanized-ribosome RFP mutants, fluorescence, 24 h; stronger effect = lower value; DMSO median 0, no signal -100; GFP signal change (wild-type ribosome), % (test concentration not listed);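 active = significant combined selectivity score with lowered wild-type GFP, culture density cut under 30%, mutant RFP and density less affected; inactive = any of these conditions unmet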
INS-1E GSIS act: primary screen for activators of insulin secretion dependent on glucose, INS-1E cells, GLuc reporter luminescence | activation, % at 16.6 µM | INS-1E GLuc reporter insulin secretion, 2-3 h | 0.61% of 370,000 active;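 active = lowest replicate activation of at least 40%, so every replicate reaches that level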;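 note: 0% = median of neutral control wells and 100% = median of IBMX positive control wells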
F508del corr: correctors of CFTR F508del function in bronchial epithelial cells; activity (quench increase), % at 7.58 µM; CFBE cells, YFP halide quenching; stimulated with forskolin plus potentiator P3; % fluorescence drop versus neutral controls; 0.36% of 350,000 active;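 active = mean added fluorescence quench of at least 8% versus neutral control, with both replicates also reaching 8%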;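 note: cells transiently co-express mutant CFTR-F508del with the halide-sensitive YFP; corrector assay measuring rescue of mutant channel to the surface after 24 h compound exposure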
Cneo AK release: causes C. neoformans cell lysis. adenylate kinase release luminescence, 4 h; normalised: neutral wells 0, clomiphene wells 100. lysis activity, % at 15 µM. 0.2% of 360,000 active;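 active = mean lysis activity across replicates of at least 80%, whatever share of replicates individually reach that level; inactive = mean lysis activity below 80%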
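Material: C. neoformans cells; Schedule: 4 h static compound exposure, 37 °C, read 1 h post-reagent; Measured by: adenylate kinase release luminescence; Read-out: signal increase indicating cell lysis; Controls: Clomiphene as positive lysis control.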
HIV Env fusion: inhibitors of HIV Env-mediated cell fusion. HeLa-JRFL Env/CEM21 cell fusion, luciferase. inhibition, % at 12.3 µM. 1.1% of 360,000 active. AID 651610;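 active = mean replicate inhibition score of at least 50 and every replicate individually at or above 50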;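 note: 0% = plate neutral controls and 100% = maraviroc near 300 nM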
miR-122 sensor: inhibitors of miR-122 in Huh7 cells | Huh7 miR-122 Renilla luciferase sensor, 48 h; neutral wells = 0, positive control = 100 | activation (reporter increase), % at 12.5 µM | 0.3% of 340,000 active | AID 602342;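 active = mean replicate activation score at least 90 and every replicate individually at or above 90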;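 note: higher luciferase means less miR-122 activity so hits act as miR-122 inhibitors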
The depositor's hits bear a star; ? = inconclusive; . = not tested or not shown; ! = not confirmed by another sample; [ ] = another dose, or the depositor's remark.

SMILES	rRNA inh HTS	INS-1E GSIS act	F508del corr	Cneo AK release	HIV Env fusion	miR-122 sensor
COc1cc2c(cc1OC)CN(C(=O)CCNS(=O)(=O)c1ccc(Br)cc1)CC2	-6	0	1	.	-2	.
COc1ccc(NC(=O)N(C)C[C@@H]2OCCCC[C@@H](C)Oc3ccc(NS(=O)(=O)c4ccc(Cl)cc4)cc3C(=O)N([C@@H](C)CO)C[C@H]2C)cc1	0	-8	-2	-1	-22[16.7 µM]	-9[16.7 µM]
Cn1c(N)c(C(=O)N/N=C/c2ccccc2)sc1=S	-36*	-8	-1	10	-3	-1
CN1c2ccc(-c3ccc(C#N)cc3)cc2[C@@H]2[C@@H](CCN2S(=O)(=O)c2cccc(F)c2)[C@H]1CO	0	3	2	6	.	-1[16.7 µM]
Cc1ccc(S(=O)(=O)N[C@@H]2CC[C@H](CCn3cc(C4CCCC4)nn3)O[C@@H]2CO)cc1	-6	10	0	.	.	.
O=C(NCc1cccc(Cl)c1)C1Cc2c(-c3cccc(F)c3)ccnc2O1 (centres undefined)	-2	-12	-2	-1	-17	6
O=C(N[C@@H]1CC[C@H](CCNC(=O)C2CC2)O[C@@H]1CO)c1ccccn1	0	16	-2	-3	4[16.7 µM]	.
CN(CC(=O)NCCc1ccc(S(N)(=O)=O)cc1)CC(=O)Nc1ccccc1Cl	8	.	2	-1	.	-9
O=S(=O)(/N=C(/Nc1ccc(Cl)c(S(=O)(=O)Nc2ccccc2Cl)c1)c1ccc(F)cc1)c1ccccc1	-28*!	17	2	.	5	?
COc1cccc(Sc2ccccc2/C=N/NC(N)=O)c1	11	2	8.8*	.	-46	71
COc1ccc(S(=O)(=O)N2CC[C@@H]3[C@@H](CO)N(C)c4ccc(-c5ccc(F)cc5)cc4[C@@H]32)cc1	1	-15	12*	1	.	196*[16.7 µM]
COCC(=O)N(C)C[C@@H]1Oc2cc(-c3ccc(F)cc3)ccc2S(=O)(=O)N([C@@H](C)CO)C[C@H]1C	-4	2	2	1	8[16.7 µM]	1[16.7 µM]
NC(=O)NCC#Cc1ccc2c(c1)[C@]1(C(=O)N2)[C@H](C(N)=O)[C@H]2C(=O)O[C@H](c3ccccc3)[C@H](c3ccccc3)N2[C@@H]1c1ccccc1OCCO	.	.	-1	96*	-5[16.7 µM]	.
CN(C)C(=O)c1cccc(-c2ccc([C@@H]3[C@@H](C#N)N(C(=O)C4CCCCC4)[C@@H]3CO)cc2)c1	-1	1	-3	0	-6[16.7 µM]	.
CN(c1cccc(NC(=O)c2ccc(Cl)c(S(=O)(=O)Nc3ccccc3)c2)c1)S(C)(=O)=O	.	-13	.	0	-32	197*
C[C@H](CO)N1C[C@H](C)[C@@H](CN(C)C(=O)Nc2ccc3c(c2)OCO3)Oc2c(NC(=O)NC3CCCCC3)cccc2C1=O	1	-17	.	.	.	.
CC(=O)c1ccc(OCC(=O)Nc2ccccc2C(=O)NC2CC2)cc1	4	18	-3	0	-10	3
COc1cc2c(cc1OC)CN(C(=O)CNS(=O)(=O)c1ccc(C)c(C)c1)CC2	-3	55*	2	.	-6	-5
COC(=O)c1ccc(/C=C/c2c(-c3ccc(OC)cc3)oc3ccc(N4CCOCC4)cc23)cc1	11	6	9.6*	-2	18	13
CCOC(=O)c1oc2ccc(S(=O)(=O)n3nc(-c4ccccc4)cc3N)cc2c1C	7	-4	8.2*	4	26	0
C[C@H](CO)N1C[C@H](C)[C@@H](CN(C)Cc2ccc(C(=O)O)cc2)Oc2ccc(NC(=O)CCN3CCOCC3)cc2C1=O	2	18	0	0	.	-2[16.7 µM]
O=C(Nc1ccc2c3c(cccc13)CC2)c1ccco1	.	.	.	-2	.	-2
O=C(C[C@@H]1CC[C@H]2[C@@H](COC[C@H](O)CN2Cc2nccs2)O1)N1CCC(Cc2ccccc2)CC1	-6	-13	-2	0	15[16.7 µM]	-1[16.7 µM]
O=C(CN1c2ccccc2S(=O)(=O)c2ccccc21)NCc1ccc(F)cc1	-33*	-12	-1	-1	0	.
O=C(CCCOc1ccc(Cl)cc1Cl)Nc1cc(S(=O)(=O)N2CCOCC2)ccc1N1CCOCC1	4	-35	-2	0	79*	.
SMILES	rRNA inh HTS	INS-1E GSIS act	F508del corr	Cneo AK release	HIV Env fusion	miR-122 sensor
C[C@@H]1CN([C@H](C)CO)C(=O)Cc2cc(NC(=O)NC3CCCCC3)ccc2O[C@@H]1CN(C)C(=O)Nc1ccccc1	2	-1	2	-13	10[16.7 µM]	1[16.7 µM]
CO[C@H]1CN(C)C(=O)c2cc(NC(=O)c3ccccc3F)ccc2OC[C@@H](C)N(CC2CC2)C[C@@H]1C	-1	4	1	-42	.	.
CCOC(=O)c1nc(C)sc1-c1ccnn1S(=O)(=O)c1ccc(Cl)cc1Cl	-29*	-29	0	.	12	.
CC1CCN(S(=O)(=O)N2CCC(C(=O)NCCc3ccccc3)CC2)CC1	4	-1	-1	0	-7	143*
CCCn1nc(C(=O)Nc2ccc3nc(N4CCOCC4)sc3c2)ccc1=O	4	39	-2	-2	85*	.
C[C@@H]1CN([C@H](C)CO)C(=O)c2cc(C3=CCCCC3)cnc2O[C@H]1CN(C)C(=O)NC1CCCC1	-2	-7	-4	0	-9[16.7 µM]	.
CCCc1[nH]n(-c2nc3ccccc3s2)c(=O)c1C=NCCCN(CC)CC	-22*	-11	-1	.	-11	6
CS(=O)(=O)N1CCN(c2ccc(NC(=O)c3ccc(-c4ccc(Cl)cc4)o3)cc2)CC1	.	80*	.	.	-406	-14
